ChEMBL document CHEMBL4138261, “SAR Studies of Indole-5-propanoic Acid Derivatives To Develop Novel GPR40 Agonists” (ACS Med Chem Lett, 2017)
pEC50: −log10 of the molar value. Active and inactive are the calls of the source.

Assays:
[1] = target: T1, Peroxisome proliferator-activated receptor gamma (Homo sapiens) (UniProt P37231); test: Transactivation of human PPARgamma expressed in CHO cells at 10 uM after 24 hrs by luciferase reporter gene assay relative to rosiglitazone; type: cell-based
T1 sequence (whole entry): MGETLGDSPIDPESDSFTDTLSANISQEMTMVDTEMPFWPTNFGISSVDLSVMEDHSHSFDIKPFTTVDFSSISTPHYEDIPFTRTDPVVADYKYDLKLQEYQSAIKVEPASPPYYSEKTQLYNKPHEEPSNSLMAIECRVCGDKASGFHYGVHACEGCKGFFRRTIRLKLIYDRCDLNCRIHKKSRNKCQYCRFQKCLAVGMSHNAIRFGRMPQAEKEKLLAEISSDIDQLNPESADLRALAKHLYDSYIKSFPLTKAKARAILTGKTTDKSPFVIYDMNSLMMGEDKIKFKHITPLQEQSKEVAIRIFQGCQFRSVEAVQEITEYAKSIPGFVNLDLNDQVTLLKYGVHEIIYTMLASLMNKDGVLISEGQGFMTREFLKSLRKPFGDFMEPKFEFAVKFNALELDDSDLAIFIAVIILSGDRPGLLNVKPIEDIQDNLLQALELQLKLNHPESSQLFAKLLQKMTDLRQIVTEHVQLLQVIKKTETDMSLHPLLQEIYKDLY
Method in brief: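 Luciferase reporter transactivation assay for PPARγ; compounds tested at 10 μM; activity expressed as percent of 1 μM rosiglitazone; no activity defined as >25 μM.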

[2] = Intrinsic clearance in human liver microsomes at 1 uM after 30 mins in presence of NADPH by UPLC-MS analysis; type: ADME, microsome; conditions: 0.5 h
Method in brief: (§1)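 Liver microsomal stability; intrinsic clearance reported in μL/min/mg.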

[3] = Intrinsic clearance in CD-1 mouse liver microsomes at 1 uM after 30 mins in presence of NADPH by UPLC-MS analysis; type: ADME, microsome; conditions: 0.5 h; method in brief: as §1
[4] = target: Free fatty acid receptor 1 (Homo sapiens, UniProt O14842); test: Agonist activity at human GPR40 expressed in CHO cells after 24 hrs by NFAT-luciferase reporter gene assay; type: functional, cell-based
[5] = target: Free fatty acid receptor 1 (Mus musculus) (UniProt Q76JU9); test: Agonist activity at GPR40 in mouse MIN6 cells assessed as increase in 17 mM glucose-stimulated insulin secretion at 1 and 10 uM after 2 hrs by ELISA relative to glucose; type: functional, cell-based
Method in brief: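 GSIS in MIN6 insulinoma cells stimulated with 17 mM glucose; insulin secretion compared with 17 mM glucose alone by Student's test (*p ≤ 0.05, **p ≤ 0.025, ***p ≤ 0.01).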

[6] = target: T2, Peroxisome proliferator-activated receptor gamma (Homo sapiens, UniProt P37231); test: Transactivation of human PPARgamma expressed in CHO cells after 24 hrs by luciferase reporter gene assay; type: cell-based
T2 sequence (P37231 whole entry): T1 sequence (whole entry)

Free fatty acid receptor 1, sequence (O14842 whole entry): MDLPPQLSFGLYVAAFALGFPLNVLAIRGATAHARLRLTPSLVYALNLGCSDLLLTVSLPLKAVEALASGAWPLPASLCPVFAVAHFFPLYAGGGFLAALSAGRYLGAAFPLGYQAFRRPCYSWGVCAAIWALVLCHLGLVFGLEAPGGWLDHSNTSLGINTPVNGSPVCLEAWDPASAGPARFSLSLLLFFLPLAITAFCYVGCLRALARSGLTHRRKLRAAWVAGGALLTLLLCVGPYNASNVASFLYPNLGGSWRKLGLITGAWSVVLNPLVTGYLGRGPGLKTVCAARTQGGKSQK
Free fatty acid receptor 1 (Mus musculus), sequence (Q76JU9 whole entry): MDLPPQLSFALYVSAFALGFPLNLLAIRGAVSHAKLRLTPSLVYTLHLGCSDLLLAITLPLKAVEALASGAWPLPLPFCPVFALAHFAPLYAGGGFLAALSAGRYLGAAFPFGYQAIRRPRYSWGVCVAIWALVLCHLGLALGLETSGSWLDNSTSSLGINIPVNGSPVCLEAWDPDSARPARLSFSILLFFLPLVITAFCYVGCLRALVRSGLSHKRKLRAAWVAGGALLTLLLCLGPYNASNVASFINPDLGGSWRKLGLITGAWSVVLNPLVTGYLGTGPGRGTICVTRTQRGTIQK

Row | Compound | Activity [1] | pEC50 [4] | other results
1 | Cc1cccc(-c2cc3cc(CCC(=O)O)ccc3[nH]2)c1 | 8% | < 4.60 | –
2 | Cc1ccc(-c2cc3cc(CCC(=O)O)ccc3[nH]2)cc1 | 4% | < 4.60 | –
3 | O=C(O)CCc1ccc(NCc2cccc(Oc3ccccc3)c2)cc1 [GW9508] | – | 7.30 | –
4 | COc1cccc(-c2cc3cc(CCC(=O)O)ccc3[nH]2)c1 | 5% | < 4.60 | –
5 | O=C(O)CCc1ccc2[nH]c(-c3ccccc3Cl)cc2c1 | 1% | 7.23 to 7.26 | CLH [2]: 9.2 µL/min; CLH [3]: 14.3 µL/min; fold change (FC) [5]: 1.4
6 | O=C(O)CCc1ccc2[nH]c(-c3ccccc3)cc2c1 | 14% | < 4.60 | Activity [5]: inactive
7 | Cc1cc(OCCCS(C)(=O)=O)cc(C)c1-c1cccc(COc2ccc3c(c2)OC[C@H]3CC(=O)O)c1 | – | – | fold change (FC) [5]: 1.7
8 | Cn1c(-c2cccc(Cl)c2)cc2cc(CCC(=O)O)ccc21 | – | < 5.00 | –
9 | Cc1ncccc1-c1cc2cc(CCC(=O)O)ccc2[nH]1 | 64% | < 4.60 | pEC50 [6]: 4.24
10 | O=C(O)CCc1ccc2[nH]c(-c3ccc(Cl)cc3)cc2c1 | 1% | 6.11 | –
11 | O=C(O)CCc1ccc2[nH]c(-c3ccccc3C(F)(F)F)cc2c1 | 8% | 5.88 | –
12 | O=C(O)CCc1ccc2[nH]c(-c3ccccc3OC(F)(F)F)cc2c1 | 2% | 5.99 | –

Now from value to compound, other results behind:

Row | Activity [1] | pEC50 [4] | Compound | other results
13 | 101% | 7.42 | O=C(O)CCc1ccc2[nH]c(-c3cccc(Cl)c3)cc2c1 | CLH [2]: 4.3 µL/min; CLH [3]: 11.3 µL/min; fold change (FC) [5]: 1.7; pEC50 [6]: 5.62
14 | 3% | 5.92 | O=C(O)CCc1ccc2[nH]c(-c3ccccc3F)cc2c1 | –
15 | 56% | 5.74 | O=C(O)CCc1ccc2[nH]c(-c3cccc(Br)c3)cc2c1 | pEC50 [6]: 3.63
16 | – | < 5.00 | Cn1c(-c2ccc(Cl)cc2)cc2cc(CCC(=O)O)ccc21 | –
17 | 4% | 8.03 | O=C(O)CCc1ccc2[nH]c(-c3ccccc3Br)cc2c1 | CLH [2]: 7.1 µL/min; CLH [3]: 10.4 µL/min; fold change (FC) [5]: 1.6
18 | 2% | < 4.60 | CC(C)c1ccccc1-c1cc2cc(CCC(=O)O)ccc2[nH]1 | –
19 | 4% | 6.35 | Cc1ccccc1-c1cc2cc(CCC(=O)O)ccc2[nH]1 | –
20 | – | < 5.00 | Cn1c(-c2ccccc2Br)cc2cc(CCC(=O)O)ccc21 | –
21 | 0% | < 4.60 | COc1ccccc1-c1cc2cc(CCC(=O)O)ccc2[nH]1 | –
22 | 5% | < 4.60 | COc1ccc(-c2cc3cc(CCC(=O)O)ccc3[nH]2)cc1 | –
23 | 7% | 5.74 | CCc1ccccc1-c1cc2cc(CCC(=O)O)ccc2[nH]1 | –
